Data: article PMC11890989 (Zoological Research, 2025)
Entries after “also recorded” stand apart in the source; their conditions may differ.

How the values were obtained:
AjTRHR [1] = assay: Intracellular Ca2+ mobilization; format: cell-based, Apostichopus japonicus; conditions: negative control, reverse sequence of AjTRH7; Supplementary Figure S3B
Method in brief: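 HEK293T cells were grown in DMEM with 10% FBS at 37°C and 5% CO2. At ~70% confluence they were transfected by lipofection with receptor-pcDNA3.1(+). Cells were loaded with 3 μmol/L Fura-2/AM for 30 min, then stimulated with peptide. Test peptides spanned 10−9–10−5 mol/L, with reversed-sequence peptide or empty-vector cells as negative controls. Fluorescence was read on a plate reader. Experiments were repeated independently at least three times.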

AjTRHR [2] = assay: ERK1/2 phosphorylation; format: cell-based, Apostichopus japonicus; conditions: AjTRH7 10^−6 mol/L
Method in brief: (§1)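 HEK293T cells (DMEM, 10% FBS, 37°C, 5% CO2) were transfected at ~70% confluence with AjTRHR-pcDNA3.1(+) or empty vector using Lipofectamine 2000. Receptor cells received 10^−6 mol/L peptide for 0, 5, 15, 30, 45 or 60 min at 37°C. Lysate protein was BCA-normalised, run on 10% SDS-PAGE, blotted to PVDF and probed for pERK1/2 (1:2 000) and total ERK1/2 (1:1 000). Bands were ECL-detected and densitometry expressed as pERK/tERK; six repetitions, mean+SEM.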

AjTRHR [3] = assay: Ligand binding assays / receptor activation summary; format: cell-based, Apostichopus japonicus; conditions: for agonism at AjTRHR: bioinformatics and ligand-binding assays, cAMP/PKA-ERK/MAPK cascade and possibly Ca^2+-dependent pathway
AjTRHR [4] = assay: cAMP content; format: cell-based, Apostichopus japonicus; conditions: 10^−9–10^−5 mol/L, 30 min; HEK293T, AjTRHR-pcDNA3.1(+); Figure 4C (AjTRH7), Figure 6A (AjTRH1)
Method in brief: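 HEK293T cells transfected with AjTRHR-pcDNA3.1(+) or empty pcDNA3.1(+) were exposed to gradient-diluted peptide (10^−9–10^−5 mol/L) for 30 min. Cells were then washed twice in PBS and lysed, and intracellular cAMP was quantified with a commercial cAMP assay kit.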

Apostichopus japonicus [5] = assay: In vivo weight gain rate; conditions: 0.05 mg/mL (LTG) vs 0.5 mg/mL (HTG) AjTRH7
Method in brief: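 Sub-adult sea cucumbers (30±5.8 g) were kept in filtered UV-sterilised seawater (18–20°C, 32 ppt, 12:12 h light/dark), six per tank and five tanks per group (30 per group), fed ad libitum each morning (commercial feed:sea mud 1:3). Peptide in sterile seawater at 0.5 or 0.05 mg/mL, or seawater alone, was injected orally into the coelom at 0.1% (v/w) every two days at noon for over 25 days. Body weight was taken at start and end to derive WGR. Analysis used linear mixed models with tank as random factor and Tukey tests.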

AjCCKP1 [6] = assay: In vivo relative AjCCKP1 expression in intestine, RT-qPCR; set-up: species or system Apostichopus japonicus; conditions: AjTRH7 0.05 mg/mL (LTG) injection; F(2,10)=8.091, P<0.05; Figure 7B
Apostichopus japonicus [7] = assay: In vivo feed intake rate; conditions: AjTRH1/AjTRH7 injection, A. japonicus
Method in brief: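 Sub-adult sea cucumbers (~30 g) were held in UV-sterilised filtered seawater at 18–20°C, 32 ppt and 12:12 h light/dark. They were fed ad libitum each morning with commercial feed mixed 1:3 with sea mud. Six groups were set up, each in five tanks of six animals. Test peptide in sterile seawater (0.5 or 0.05 mg/mL) or seawater alone was injected at 0.1% (v/w) via the mouth into the coelom at noon every two days, for over 25 days. Uneaten food was collected daily, dried and weighed. FI was calculated per a prior method, and tank was a random factor in linear mixed models with Tukey tests.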

[8] = test system: HEK293T cells transfected with empty pcDNA 3.1(+) vector; assay: ERK1/2 phosphorylation, empty pcDNA 3.1; format: cell-based, human; conditions: AjTRH7 10^−5 mol/L, negative control, Figure 4E
Method in brief: as §1

AjCCKP1 [9] = assay: In vivo relative AjCCKP1 expression in circumoral nerve ring; set-up: species or system Apostichopus japonicus; conditions: AjTRH7 0.5 mg/mL (HTG) injection; F(2,10)=6.852, P<0.05; Figure 7A
AjTRHR [10] = assay: SRE-Luc reporter assay; format: cell-based, Apostichopus japonicus; conditions: 10^-9-10^-5 mol/L; HEK293T expressing AjTRHR; Supplementary Figure S6
rats = conditions: obese rats, prolonged TRH administration; ref Al-Arabi & Andrews, 2006; cited from earlier work
[11] = test system: rodents, such as rats and squirrels; conditions: ref Al-Arabi & Andrews, 2006, Frare et al., 2021, Puga et al., 2016, Schuhler et al., 2007, Schwartz et al., 2013, Steward et al., 2003; cited from earlier work

**Q.** With EWFKWPSGPLQ as the substance, how does the “Ca2+ response to reverse peptide sequence” value (AjTRHR [1]) read?
**A.** no observable responses

**Q.** Which results are given for pQLPGSPWKFWE [AjTRH7]?
**A.** p-ERK1/2 activity at 15 min (AjTRHR [2]; 15 min, 37°C, mean±SEM (n=6), F(5,10)=5.563, P<0.05, Figure 4E): markedly increased; p-ERK1/2 activity at 30 min (AjTRHR [2]; 30 min, 37°C, mean±SEM (n=6), F(5,10)=5.563, P<0.05, Figure 4E): markedly increased; p-ERK1/2 after the peak (AjTRHR [2]; after 15 min peak, up to 60 min): subsequently returning to baseline levels; agonism at AjTRHR (AjTRHR [3]): acts as an agonist for AjTRHR; cAMP accumulation (AjTRHR [4]): cAMP accumulation; inhibitory effect, LTG compared with HTG (WGR context) (Apostichopus japonicus [5]): stronger inhibitory effect in the LTG group than in the HTG group; AjCCKP1 expression in intestine (AjCCKP1 [6]): significantly up-regulated; food intake (summary) (Apostichopus japonicus [7]): inhibited food intake; p-ERK1/2 response in empty vector cells [8]: no significant responses; AjCCKP1 expression in CNR (AjCCKP1 [9]): significantly up-regulated

**Q.** With pQYFA [AjTRH1] as the substance, how does the “agonism at AjTRHR” value (AjTRHR [3]) read?
**A.** activates AjTRHR by increasing cAMP levels

**Q.** What about the “binding to AjTRHR” value (AjTRHR [3]; inferred from receptor assays in HEK293T cells expressing AjTRHR) of the same substance?
**A.** binds to AjTRHR

**Q.** And the cAMP accumulation (AjTRHR [4])?
**A.** cAMP accumulation

**Q.** And the “Ca2+ mobilization (SRE-driven luciferase activity)” value (AjTRHR [10])?
**A.** no Ca^2+ mobilization was observed; also recorded: does not induce significant Ca^2+ influx

**Q.** What about the “food intake (summary)” value (Apostichopus japonicus [7]) of the same substance?
**A.** inhibited food intake

**Q.** With thyrotropin-releasing hormone [TRH] as the substance, how does the body weight (rats) read?
**A.** reduced body weight

**Q.** And the food intake (rats)?
**A.** suppress food intake

**Q.** And the resting metabolic rate (rats)?
**A.** elevate resting metabolic rates

**Q.** And the “feeding motivation and feeding behavior” value [11]?
**A.** suppress feeding motivation and inhibit feeding behavior
